Data as given in ChEMBL document CHEMBL3352184, “6-Deoxy-13-hydroxy-8,11-dione-dihydrogranaticin B, an intermediate in granaticin biosynthesis, from Streptomyces sp. CPCC 200532” (J Nat Prod, 2014).
Calls of active or inactive are those of the source. The rule behind the calls is not given here.

What was measured:
A549 = experiment: Cytotoxicity against human A549 cells by MTT assay; type: functional, cell-based
Procedure, shortened: (§1)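 MTT read-out on cancer cell lines exposed to a series of concentrations per compound (ranges spanning roughly 0.6–372.1 μM); compounds dissolved in DMSO, final DMSO 0.1%.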

[1] = Cytotoxicity against human HCT116 cells by MTT assay; type: functional, cell-based; conditions: HCT-116; procedure, shortened: as §1
HeLa = experiment: Cytotoxicity against human HeLa cells by MTT assay; type: functional, cell-based; procedure, shortened: as §1
HepG2 = experiment: Cytotoxicity against human HepG2 cells by MTT assay; type: functional, cell-based; procedure, shortened: as §1
Bacillus subtilis = experiment: Antibacterial activity against Bacillus subtilis CMCC 63501 after 16 to 18 hrs by filter paper disk assay; type: functional, organism-based

Row | Structure (SMILES) | IC50 (A549) [µM] | IC50 [1] [µM] | IC50 (HeLa) [µM] | IC50 (HepG2) [µM] | Activity (Bacillus subtilis)
1 | C[C@@H]1O[C@H]2CC(=O)O[C@H]2C2=C1C(=O)c1c(O)c3c(c(O)c1C2=O)[C@H]1C[C@@H](O)[C@]3(O)[C@@H](C)O1 | 1.3 | 11 | 0.7 | 6.6 | 
2 | C[C@@H]1O[C@@H](CC(=O)O)CC2=C1C(=O)c1c(O)c3c(c(O)c1C2=O)[C@H]1C[C@@H](O[C@H]2CC[C@H](O)[C@H](C)O2)[C@@]3(O)[C@@H](C)O1 |  |  |  |  | Active
3 | C[C@@H]1O[C@@H](CC(=O)O)Cc2cc3c(c(O)c21)C(=O)C1=C(C3=O)[C@H]2C[C@@H](O)[C@@]1(O)[C@@H](C)O2 | 197 | 179 | 297 | 148 | 
4 | C[C@@H]1O[C@H]2CC(=O)O[C@H]2C2=C1C(=O)c1c(O)c3c(c(O)c1C2=O)[C@H]1C[C@@H](O[C@H]2CC[C@H](O)[C@H](C)O2)[C@@]3(O)[C@@H](C)O1 [GRANATICIN B] | 1.9 | 14.8 | 1.6 | 5.8 | Active
5 | C[C@@H]1O[C@@H](CC(=O)O)Cc2cc3c(c(O)c21)C(=O)C1=C(C3=O)[C@H]2C[C@@H](O[C@H]3CC[C@H](O)[C@H](C)O3)[C@@]1(O)[C@@H](C)O2 | 37.6 | 13.1 | 20.2 | 18.8 | 
